Screening data as filed in PubChem.
Yeast lifespan up – yeast lifespan extension; S. cerevisiae growth with nicotinamide, OD615; deaD strain in restrictive glucose medium; AID 775; inhibition of the nicotinamide effect, % at 10 µM; 130,000 tested, 0.68% active;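 active = inhibition above a set limit, placed 3 SD over the median of all compounds, cut at about 26% in these data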;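 also: 0% = nicotinamide-treated wells and 100% = cells grown without nicotinamide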
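Test system: DeaD-strain S. cerevisiae / Buffer or medium: restrictive glucose medium / Also added: nicotinamide 1.5 mM / Doses: one concentration, 10 µM, DMSO 0.25% / Schedule: 48 h at 30 °C / Signal: OD615 measurement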
RAM network inh – blocks the yeast RAM network | S. cerevisiae dse1pr::URA3 reporter, 5-FOA growth OD615, 2 d; analog-sensitive cbk1-as2 kinase mutant strain | inhibition, % at 50 µM | 190,000 tested, 1.8% active | AID 868;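 active = inhibition above a set limit, 3 SD over mean compound inhibition, cut at about 8.4% in these data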;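 also: 0% = DMSO-only wells with no growth and 100% = 10 µM 1-NA-PP1 full growth; inhibition rescues growth on 5-FOA so higher OD means more RAM inhibition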
WT yeast gro inh – growth inhibition of WT yeast, mitochondrial fusion screen; mitochondrial fusion phenotypic screen, WT strain; inhibition, % at 10 µM; 190,000 tested, 2.1% active; in the data active = inhibition above about 58%; tested in S. cerevisiae
BB579 growth dn – reduces growth of yeast BB579 in restrictive medium; S. cerevisiae BB579 growth, OD615, 48 h; inhibition, % at 10 µM; 140,000 tested, 0.51% active;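 active = inhibition above a set limit, 3 SD over the mean compound inhibition, cut at about 44% in these data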
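Test system: DeaD yeast strain BB579 / Buffer or medium: restrictive glucose-based CSMM-D medium / Doses: single 10 µM dose / Schedule: 4 h cell preincubation, 48 h compound exposure, 30 °C humidified / Technique: culture absorbance at 615 nm / Controls: amphotericin B positive control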
Active calls of the source: *; nt = no result shown. The list is not random: actives were taken first. Their share in the collection is about 4.3%.

SMILES	Yeast lifespan up	RAM network inh	WT yeast gro inh	BB579 growth dn
O=C(CCN1C(=O)S/C(=C\c2ccccc2)C1=O)Nc1ccc(S(=O)(=O)Nc2nccs2)cc1	-9	3	8	-15
CN(C)S(=O)(=O)c1cccc(NC(=O)COC(=O)c2cn(-c3ccccc3)nc2-c2ccccc2)c1	4	9.1*	2	-20
CCOC(=O)C1CCC(CN(Cc2ccccc2C)S(=O)(=O)c2ccc([N+](=O)[O-])cc2)CC1 (centres undefined)	10	8	74*	-60
NC(=O)CSc1nccn1Cc1ccc(Cl)cc1	nt	2	3	nt
C=CCOC(=O)C1=C[C@@H](c2coc3ccccc3c2=O)C[C@@H](OCc2ccc(CO)cc2)O1	nt	3	68*	nt
COc1ccc(Cn2c(-c3ccc(Br)cc3)c[n+]3ccccc23)cc1	-7	2	63*	-23
Cc1ccc(-n2cc(C(=O)c3ccc(F)cc3)nn2)cc1Cl	-18	3	68*	-49
Cc1ccc(NC(=O)c2cc3c(s2)CCCC3)cc1S(=O)(=O)Nc1ccccc1Cl	4	5	2	-29
CC12CC3(C)CC(C)(C1)CC(C(=O)NC(=S)NC(C)(C)C)(C2)C3	-7	5	70*	-12
O=C(NC1CCCCC1)N(C1=NCCCCC1)c1ccc(Br)cc1	10	1	4	-19
COc1cc(/C=C(\C#N)c2nc3ccccc3s2)cc([N+](=O)[O-])c1O	nt	7	67*	nt
COc1ccc(OC)c(-c2cc(C3CCN(C(=O)OC(C)(C)C)CC3)[nH]n2)c1	nt	-1	39	nt
O=C(Nc1cccc(Cl)c1Cl)c1cc(S(=O)(=O)NCCc2ccccc2)ccc1F	8	9.4*	7	-64
O=C(NC(=S)NNS(=O)(=O)c1ccc(Cl)cc1)c1cccnc1	nt	1	-5	nt
COc1cccc(C(=O)/C=C/Nc2ccc(S(=O)(=O)Nc3onc(C)c3C)cc2)c1	3	8.9*	-14	-50
COc1ccc(NC(=O)c2cc(-c3cccc(OC)c3)on2)cc1	nt	1	-8	nt
Cc1ccc2cccnc2c1N	nt	2	-6	nt
COCC(C)NC(=O)c1cc(-c2cccc(OC)c2)on1 (centres undefined)	-27	4	97*	-32
CCOCC(=O)Nc1c(C(=O)Nc2ccccc2OC)oc2ccccc12	-16	7	-2	-16
Cc1ccc(CNC(=O)c2cnccn2)cc1	1	2	-19	-18
CCCCCCOC(=O)Sc1nc2ccccc2o1	-26	-1	-16	81*
Nc1nc2n(n1)C(c1c(F)cccc1Cl)CC(c1ccc(F)cc1)N2 (centres undefined)	-2	0	16	-18
CCOC(=O)c1ccc(NC(=O)C2(c3ccccc3)CCOCC2)cc1	nt	0	13	-20
O=C(COc1ccc2ccccc2c1)Nc1ccc(S(=O)(=O)N2CCCCCC2)cc1	nt	3	7	-15
Cc1noc(C)c1COC(=O)CCOc1ccccc1	-10	-1	-18	-29
SMILES	Yeast lifespan up	RAM network inh	WT yeast gro inh	BB579 growth dn
O=C(C1=C[C@H](C2CC2)C[C@H](OCc2ccc(CO)cc2)O1)N1CCN(Cc2ccc3c(c2)OCO3)CC1	nt	0	-5	nt
COc1cc(/C=C/C(=O)C2C(=O)C=C(C)OC2=O)cc(OC)c1O (centres undefined)	64*	1	4	-9
COc1ccc(Cl)cc1NC(=S)NCCC(c1ccccc1)c1ccccc1	-9	0	46	7
Cc1nc(NC(C)c2ccccc2)c2oc3ccccc3c2n1 (centres undefined)	-11	0	66*	-55
Cc1ccc(C(=O)Nc2c(C)cc(-c3ccccc3)oc2=O)cc1	nt	2	-1	nt
CCOC(=O)C1CCCN(c2ccc(NC(=O)c3snc4c(=O)[nH]cnc34)cc2)C1 (centres undefined)	-1	4	-10	-41
O=C(C1=C[C@H](C2CC2)C[C@H](OCCCCO)O1)N1CCN(Cc2ccc3c(c2)OCO3)CC1	nt	1	0	nt
O=C1C2C(C(=O)N1c1ccccc1)N1CCCN1C2c1ccccc1 (centres undefined)	nt	4	-3	nt
COc1ccc(CCNc2oc(COc3ccc(Br)cc3)nc2C#N)cc1OC	-2	10.0*	22	-63
CC1NC(=S)N(C2CCCCC2)C1=O (centres undefined)	nt	1	-2	nt
CCO/C(C)=N/n1c2nc3ccccc3nc2c2c(=O)n(Cc3ccccc3Cl)c(C)nc21	12	8.6*	-1	-24
COCCn1c(COc2ccc(C)cc2)nc2ccccc21	-17	1	6	-39
Cc1cc(C)nc(NS(=O)(=O)c2ccc(NC(=O)CN3C(=O)S/C(=C\c4ccccc4)C3=O)cc2)n1	0	9.9*	-21	-18
Cc1cc(Oc2ccc(C)c(Cl)c2)nc(SCC(=O)c2ccccc2)n1	5	9.1*	30	-32
O=C(NCC1CC1)[C@@H]1C[C@H]1[C@@H](NP(=O)(c1ccccc1)c1ccccc1)c1ccccc1	3	2	-7	-23
CO/N=C/NC(=O)NOCc1ncc(C(F)(F)F)cc1Cl	-6	2	-21	4
CSc1ccc(/C=N/n2c(Cc3ccc(Br)cc3)n[nH]c2=S)cc1	nt	10.0*	71*	nt
O=[N+]([O-])c1ccc([N+](=O)[O-])c(Nc2ccc(N3CCOCC3)cc2)c1	nt	4	-5	nt
Cc1cccc(OCc2nnc(SCC(=O)Nc3ncc(C)s3)o2)c1	nt	0	-5	nt
CN(C(=O)c1cnc(N2CCN(c3ncccn3)CC2)c2ccccc12)c1ccc(Cl)cc1	3	-1	46	-24
Cc1cccc(C(=O)OCC(=O)NC(C)CCc2ccccc2)c1 (centres undefined)	nt	10*	0	nt
CC(C)N=C(NS(=O)(=O)c1ccccc1)C(Cl)(Cl)Cl	40*	1	47	-28
CCCn1c(CN(Cc2ccccc2)Cc2ccccc2)nc2c1c(=O)n(C)c(=O)n2C	-8	1	77*	-1
COc1cc(/C=N/OCC(=O)Nc2ccc(OC(F)F)cc2)ccc1OCc1ccccc1	1	8.4*	31	-40
CC1CCCN(C(=S)Nc2ccc(Nc3ccccc3)cc2)C1 (centres undefined)	nt	9.3*	35	nt
SMILES	Yeast lifespan up	RAM network inh	WT yeast gro inh	BB579 growth dn
C(=N\N1CCN(C2c3ccccc3-c3ccccc32)CC1)/c1ccncc1	-14	1	68*	-63
O=C(N/C=N/OCc1ccc(Cl)cc1Cl)NOCc1ncc(C(F)(F)F)cc1Cl	-3	8	69*	-30
CCc1ccc(NC(=O)c2cc3c(C)nc4ccccc4c3o2)cc1	nt	-1	63*	nt
CC(=O)N(CCC(Cc1ccccc1)c1ccc2c(c1)OCO2)Cc1ccccc1F (centres undefined)	1	3	78*	-21
CCOC(=O)CSc1nnc(COc2cccc(C)c2)o1	nt	1	-15	nt
N#Cc1ccc(OCC(=O)NCCc2ccccn2)cc1	46*	2	-5	-26
CC(C)OC(=O)CC(=O)CSc1nc2c(cc1C#N)CCC2	-20	1	-11	-28
